Test results taken from ChEMBL document CHEMBL1145833, “Studies on the synthesis and biological properties of non-carrier-added [(125)I and (131)I]-labeled arylalkylidenebisphosphonates: potent bone-seekers for diagnosis and therapy of malignant osseous lesions” (J Med Chem, 2003).

Assays:
Settings in all cases: in vivo
[1] = species on record: Mus musculus; test: Distribution of compound in kidneys tissue of mice after 24 hr injection time was determined; assay type: ADME, organism-based, Kidney
In short: (§1)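 Healthy athymic nude mice (balb/c nu/nu, 20–25 g, both sexes) received 50–400 KBq radioiodinated bisphosphonate in 100 µL phosphate buffer pH 6–7 by tail-vein injection. Three animals were sacrificed per time point. Tissues were excised, weighed and gamma-counted. Values are % injected dose per gram tissue, mean ± 1 SD, n = 3.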

[2] = species on record: Mus musculus; test: Distribution of compound in intestine tissue of mice after 24 hr injection time was determined; assay type: ADME, organism-based; in short: as §1
[3] = species on record: Mus musculus; test: Distribution of compound in lungs tissue of mice after 24 hr injection time was determined; assay type: ADME, organism-based, Lung; in short: as §1
[4] = species on record: Mus musculus; test: Distribution of compound in thyroid tissue of mice after 24 h injection time was determined; assay type: ADME, organism-based, Thyroid gland
In short: (§2)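 Healthy athymic nude balb/c nu/nu mice (20–25 g) received 50–400 KBq radioiodinated bisphosphonate in 100 μL phosphate buffer, pH 6–7, by tail-vein injection. Three animals were sacrificed per time point. Thyroid-containing tissue was excised, weighed and gamma-counted. Values are % of injected dose, mean ± 1 SD of three mice.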

[5] = species on record: Mus musculus; test: Distribution of compound in heart tissue of mice after 24 hr injection time was determined; assay type: ADME, organism-based; in short: as §1
[6] = species on record: Mus musculus; test: Distribution of compound in blood tissue of mice after 24 hr injection time was determined; assay type: ADME, organism-based; in short: as §1
[7] = species on record: Mus musculus; test: Distribution of compound in skull tissue of mice after 24 hr injection time was determined; assay type: ADME, organism-based; in short: as §1
[8] = species on record: Mus musculus; test: Distribution of compound in liver tissue of mice after 24 hr injection time was determined; assay type: ADME, organism-based; in short: as §1
[9] = species on record: Mus musculus; test: Distribution of compound in femur tissue of mice after 24 hr injection time was determined; assay type: ADME, organism-based; in short: as §1
[10] = species on record: Mus musculus; test: Distribution of compound in spleen tissue of mice after 24 hr injection time was determined; assay type: ADME, organism-based; in short: as §1
[11] = species on record: Mus musculus; test: Distribution of compound in stomach tissue of mice after 24 hr injection time was determined; assay type: ADME, organism-based; in short: as §1
[12] = species on record: Mus musculus; test: Distribution of compound in femur tissue of mice after 2 hr injection time was determined; assay type: ADME, organism-based; in short: as §1
[13] = species on record: Mus musculus; test: Distribution of compound in skull tissue of mice after 2 hr injection time was determined; assay type: ADME, organism-based; in short: as §1
[14] = species on record: Mus musculus; test: Distribution of compound in heart tissue of mice after 2 hr injection time was determined; assay type: ADME, organism-based; in short: as §1
[15] = species on record: Mus musculus; test: Distribution of compound in intestine tissue of mice after 0.5 hr injection time was determined; assay type: ADME, organism-based; in short: as §1
[16] = species on record: Rattus norvegicus; test: Distribution of compound in femur tissue of rats after 24 h injection time was determined; assay type: ADME, organism-based
In short: (§3)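 Healthy congenitally athymic nude rats (Han rnu/rnu Rowett, 60 g, both sexes) received 0.4 MBq radioiodinated bisphosphonate in 200 µL phosphate buffer pH 7 via tail vein. Three rats were sacrificed 24 h post-injection. Excised organs were weighed and gamma-counted. Values are % injected dose per gram tissue, mean ± 1 SD of three rats.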

[17] = species on record: Mus musculus; test: Distribution of compound in liver tissue of mice after 5 hr injection time was determined; assay type: ADME, organism-based; in short: as §1
[18] = species on record: Mus musculus; test: Distribution of compound in blood tissue of mice after 5 h injection time was determined; assay type: ADME, organism-based; in short: as §1
[19] = species on record: Rattus norvegicus; test: Distribution of compound in stomach tissue of rats after 24 hr injection time was determined; assay type: ADME, organism-based; in short: as §3
[20] = species on record: Mus musculus; test: Distribution of compound in stomach tissue of mice after 2 hr injection time was determined; assay type: ADME, organism-based; in short: as §1
[21] = species on record: Mus musculus; test: Distribution of compound in heart tissue of mice after 5 hr injection time was determined; assay type: ADME, organism-based; in short: as §1
[22] = species on record: Mus musculus; test: Distribution of compound in femur tissue of mice after 5 hr injection time was determined; assay type: ADME, organism-based; in short: as §1
[23] = species on record: Rattus norvegicus; test: Distribution of compound in heart tissue of rats after 24 hr injection time was determined; assay type: ADME, organism-based; in short: as §3
[24] = species on record: Mus musculus; test: Distribution of compound in stomach tissue of mice after 0.5 hr injection time was determined; assay type: ADME, organism-based; in short: as §1
[25] = species on record: Mus musculus; test: Distribution of compound in intestine tissue of mice after 5 hr injection time was determined; assay type: ADME, organism-based; in short: as §1
[26] = species on record: Mus musculus; test: Distribution of compound in liver tissue of mice after 2 h injection time was determined; assay type: ADME, organism-based; in short: as §1
[27] = species on record: Mus musculus; test: Distribution of compound in spleen tissue of mice after 0.5 hr injection time was determined; assay type: ADME, organism-based; in short: as §1
[28] = species on record: Rattus norvegicus; test: Distribution of compound in intestine tissue of rats after 24 hr injection time was determined; assay type: ADME, organism-based; in short: as §3
[29] = species on record: Mus musculus; test: Distribution of compound in thyroid tissue of mice after 5 h injection time was determined; assay type: ADME, organism-based, Thyroid gland; in short: as §2
[30] = species on record: Rattus norvegicus; test: Distribution of compound in liver tissue of rats after 24 hr injection time was determined; assay type: ADME, organism-based; in short: as §3
[31] = species on record: Mus musculus; test: Distribution of compound in kidneys tissue of mice after 5 hr injection time was determined; assay type: ADME, organism-based, Kidney; in short: as §1
[32] = species on record: Mus musculus; test: Distribution of compound in lungs tissue of mice after 5 hr injection time was determined; assay type: ADME, organism-based, Lung; in short: as §1
[33] = species on record: Mus musculus; test: Distribution of compound in intestine tissue of mice after 2 hr injection time was determined; assay type: ADME, organism-based; in short: as §1
[34] = species on record: Rattus norvegicus; test: Distribution of compound in thyroid tissue of rats after 24 hr injection time was determined; assay type: ADME, organism-based, Thyroid gland
In short: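 Healthy congenitally athymic nude rats (Han rnu/rnu Rowett, 60 g) received 0.4 MBq radioiodinated bisphosphonate in 200 μL phosphate buffer, pH 7, by tail-vein injection. Three rats were sacrificed 24 h after injection. Thyroid-containing tissue was excised, weighed and gamma-counted. Values are % of injected dose, mean ± 1 SD of three rats.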

[35] = species on record: Mus musculus; test: Distribution of compound in kidneys tissue of mice after 0.5 hr injection time was determined; assay type: ADME, organism-based, Kidney; in short: as §1
[36] = species on record: Mus musculus; test: Distribution of compound in skull tissue of mice after 0.5 hr injection time was determined; assay type: ADME, organism-based; in short: as §1
[37] = species on record: Mus musculus; test: Distribution of compound in liver tissue of mice after 0.5 hr injection time was determined; assay type: ADME, organism-based; in short: as §1
[38] = species on record: Mus musculus; test: Distribution of compound in lungs tissue of mice after 0.5 h injection time was determined; assay type: ADME, organism-based, Lung; in short: as §1
[39] = species on record: Mus musculus; test: Distribution of compound in spleen tissue of mice after 5 h injection time was determined; assay type: ADME, organism-based; in short: as §1
[40] = species on record: Rattus norvegicus; test: Distribution of compound in spleen tissue of rats after 24 hr injection time was determined; assay type: ADME, organism-based; in short: as §3
[41] = species on record: Mus musculus; test: Distribution of compound in thyroid tissue of mice after 2 hr injection time was determined; assay type: ADME, organism-based, Thyroid gland; in short: as §2
[42] = species on record: Mus musculus; test: Distribution of compound in femur tissue of mice after 0.5 hr injection time was determined; assay type: ADME, organism-based; in short: as §1
[43] = species on record: Mus musculus; test: Distribution of compound in kidneys tissue of mice after 2 hr injection time was determined; assay type: ADME, organism-based, Kidney; in short: as §1
[44] = species on record: Rattus norvegicus; test: Distribution of compound in lung tissue of rats after 24 hr injection time was determined; assay type: ADME, organism-based; in short: as §3
[45] = species on record: Mus musculus; test: Distribution of compound in thyroid tissue of mice after 0.5 hr injection time was determined; assay type: ADME, organism-based, Thyroid gland; in short: as §2
[46] = species on record: Mus musculus; test: Distribution of compound in blood tissue of mice after 2 hr injection time was determined; assay type: ADME, organism-based; in short: as §1
[47] = species on record: Mus musculus; test: Distribution of compound in skull tissue of mice after 5 h injection time was determined; assay type: ADME, organism-based; in short: as §1
[48] = species on record: Mus musculus; test: Distribution of compound in stomach tissue of mice after 5 hr injection time was determined; assay type: ADME, organism-based; in short: as §1
[49] = species on record: Mus musculus; test: Distribution of compound in lungs tissue of mice after 2 hr injection time was determined; assay type: ADME, organism-based, Lung; in short: as §1
[50] = species on record: Mus musculus; test: Distribution of compound in spleen tissue of mice after 2 hr injection time was determined; assay type: ADME, organism-based; in short: as §1
[51] = species on record: Rattus norvegicus; test: Distribution of compound in kidney tissue of rats after 24 hr injection time was determined; assay type: ADME, organism-based; in short: as §3
[52] = species on record: Rattus norvegicus; test: Distribution of compound in skull tissue of rats after 24 hr injection time was determined; assay type: ADME, organism-based; in short: as §3
[53] = species on record: Mus musculus; test: Distribution of compound in heart tissue of mice after 0.5 hr injection time was determined; assay type: ADME, organism-based; in short: as §1
[54] = species on record: Mus musculus; test: Distribution of compound in blood tissue of mice after 0.5 hr injection time was determined; assay type: ADME, organism-based; in short: as §1
[55] = species on record: Rattus norvegicus; test: Distribution of compound in blood tissue of rats after 24 hr injection time was determined; assay type: ADME, organism-based; in short: as §3

O=P(O)(O)C(CCc1cccc(I)c1)P(=O)(O)O
Injected [1]: 0.85% | Injected [2]: 0.05% | Injected [3]: 0.21% | Injected [4]: 0.02% | Injected [5]: 0.06% | Injected [6]: 0.02% | Injected [7]: 10.36% | Injected [8]: 0.35% | Injected [9]: 8.84% | Injected [10]: 0.17% | Injected [11]: 0.04%

O=P(O)(O)C(O)(Cc1cccc(I)c1)P(=O)(O)O
Injected [12]: 45.54% | Injected [13]: 26.49% | Injected [14]: 0.82% | Injected [15]: 1.07% | Injected [16]: 16.44% | Injected [1]: 5.16% | Injected [17]: 2.51% | Injected [18]: 0.82% | Injected [2]: 0.16% | Injected [19]: 0.05% | Injected [20]: 1.79% | Injected [21]: 0.4% | Injected [3]: 0.54% | Injected [4]: 0.06% | Injected [22]: 30.3% | Injected [23]: 0.04% | Injected [24]: 3.22% | Injected [25]: 0.45% | Injected [26]: 3.36% | Injected [5]: 0.18% | Injected [6]: 0.09% | Injected [27]: 2.02% | Injected [28]: 0.03% | Injected [29]: 0.49% | Injected [7]: 21.34% | Injected [30]: 0.18% | Injected [31]: 7.17% | Injected [32]: 0.61% | Injected [33]: 1% | Injected [8]: 2.27% | Injected [9]: 37.79% | Injected [34]: 0.02% | Injected [35]: 18.64% | Injected [36]: 24.61% | Injected [37]: 3.88% | Injected [38]: 5.41% | Injected [39]: 0.47% | Injected [40]: 0.09% | Injected [41]: 0.19% | Injected [10]: 0.49% | Injected [42]: 45.03% | Injected [43]: 13.3% | Injected [44]: 0.05% | Injected [45]: 0.51% | Injected [46]: 1.36% | Injected [11]: 0.13% | Injected [47]: 19.14% | Injected [48]: 0.38% | Injected [49]: 1.2% | Injected [50]: 0.77% | Injected [51]: 0.36% | Injected [52]: 5.84% | Injected [53]: 3.35% | Injected [54]: 15.92% | Injected [55]: 0.01%
